The values that follow come from ChEMBL document CHEMBL3297691, “Development and bioorthogonal activation of palladium-labile prodrugs of gemcitabine” (J Med Chem, 2014).

Data set [1] deals with BXPC-3. The data set can be described thus: Cytotoxicity against human BxPC3 cells at 30 nM up to 120 hrs by IncuCyte ZOOM analysis. It counts as functional, cell-based. The procedure, abridged: (§1)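 BxPC-3 cells in RPMI with 10% FBS and 2 mM L-glutamine were treated once at 30 nM. Wells were imaged every 3 h for 5 d (120 h) by IncuCyte ZOOM inside the incubator (37 °C, 5% CO2). Confluence came from image analysis; n = 3, ± SD.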

For data set [2], the system named is BXPC-3. The data set can be described thus: Cytotoxicity against human BxPC3 cells at 10 to 100 nM after 5 days by PrestoBlue assay in presence of palladium-resins. It counts as functional, cell-based. In short, it runs like this:
(§2)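 BxPC-3 (RPMI; 2,500 cells/well) or Mia PaCa-2 (DMEM; 1,000 cells/well) in 10% FBS and 2 mM L-glutamine were grown 48 h, then given fresh medium with compound (3, 10, 30, 100, 300 nM), with or without Pd0-resins (0.67 mg/mL), in 0.1% DMSO. After 5 days at 37 °C and 5% CO2, PrestoBlue (10% v/v) was added for 60 min; fluorescence ex 540/em 590 nm, normalized to DMSO wells; n = 3.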

Data set [3] can be described thus: Toxicity in human BxPC3 cells assessed as cell growth at 30 nM up to 120 hrs by IncuCyte ZOOM analysis. The note with it: bxpc-3, 120 h, 0.03 µM. It counts as cell-based. In short, it runs like this:
as §1

Data set [4] in a line: Cytotoxicity against human MIAPaCa2 cells after 5 days by PrestoBlue assay. Particulars: MIA PaCa-2, 96 h, in the assay text read “4 days” for “5 days”. Format: functional, cell-based.
A short description of data set [5]: Cytotoxicity against human BxPC3 cells after 5 days by PrestoBlue assay. It counts as functional, cell-based. Particulars: BXPC-3, 96 h, in the assay text read “4 days” for “5 days”.
Data set [6] in a line: Cytotoxicity against human MIAPaCa2 cells at 30 to 300 nM after 5 days by PrestoBlue assay. It counts as cell-based. Particulars: mia paca-2, 120 h, 0.3 µM. The procedure, abridged:
as §2

Data set [7] can be described thus: Prodrug conversion in phosphate buffered saline assessed as compound retention time at 100 uM after 6 to 24 hrs by HPLC analysis in presence of palladium-resins. Format: physicochemical. The note with it: buffer. In short, it runs like this: (§3)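 Prodrug at 100 μM in PBS (300 mOsm/kg, pH 7.4) was shaken at 1400 rpm and 37 °C with Pd0-resins (1 mg/mL, 4.4% w/w Pd; [Pd0] 400 μM). Samples were taken at 0, 6 and 24 h for reverse-phase HPLC with UV at 280 nm: water/acetonitrile with 0.1% formic acid, 95:5 to 5:95 over 3 min.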

Data set [8] can be described thus: Toxicity in human MIAPaCa2 cells assessed as induction of DNA damage by measuring phosphorylated gamma-H2AX level at 300 nM after 24 hrs by immunofluorescence analysis. Format: cell-based. The note with it: mia paca-2, 24 h, 0.3 µM. The procedure, abridged: (§4)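 Mia PaCa-2 cells (2,000/well, DMEM) were grown 48 h, then treated 24 h at 300 nM in 0.1% DMSO, with or without Pd0-resins (0.67 mg/mL). The prodrug–resin mix was preincubated 24 h at 37 °C before addition. Cells were fixed in 4% paraformaldehyde and permeabilized with 0.1% Triton X-100. Staining used rabbit anti-phospho-H2AX Ser139 (1:400, 1 h, RT), then Alexa 488 secondary, Hoechst and phalloidin. Imaged by confocal microscopy.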

In data set [9] the test system is BXPC-3. Briefly: Cytotoxicity against human BxPC3 cells at 100 nM after 5 days by PrestoBlue assay in presence of palladium-resins. Format: functional, cell-based. The procedure, abridged:
as §2

Data set [10] is described as follows: Prodrug conversion in phosphate buffered saline assessed as formation of gemcitabine at 100 uM after 24 hrs by HPLC analysis in presence of palladium-resins. Format: physicochemical. Particulars: buffer. The procedure, abridged:
as §3

Data set [11] in a line: Prodrug conversion in phosphate buffered saline assessed as half life of formation of gemcitabine at 100 uM by HPLC analysis in presence of palladium-resins. It counts as physicochemical. Particulars: buffer.
The test system of a further data set is MIA PaCa-2. The data set can be described thus: Cytotoxicity against human MIAPaCa2 cells at 30 to 300 nM after 5 days by PrestoBlue assay in presence of palladium-resins. It counts as functional, cell-based. The procedure, abridged: as §2
Data set [12] can be described thus: Toxicity in human MIAPaCa2 cells assessed as induction of DNA damage by measuring phosphorylated gamma-H2AX level at 300 nM after 24 hrs by immunofluorescence analysis in presence of palladium-resins. Format: cell-based. Particulars: mia paca-2, 24 h, 0.3 µM. The procedure, abridged:
as §4

A short description of data set [13]: Cytotoxicity against human BxPC3 cells at 10 to 100 nM after 5 days by PrestoBlue assay. The note with it: bxpc-3, 120 h, 0.1 µM. It counts as cell-based. In short, it runs like this:
as §2

The next data set is filed under the species Danio rerio. Briefly: Prodrug conversion in zebrafish yolk assessed as formation of rhodamine 110 at 5 uM after 24 hrs by fluorescence microscopic analysis in presence of palladium-resins. The note with it: in vivo.
The nature of data set [14]: Prodrug conversion in phosphate buffered saline assessed as gemcitabine retention time at 100 uM after 6 to 24 hrs by HPLC analysis in presence of palladium-resins. It counts as physicochemical. The note with it: buffer. The procedure, abridged: as §3
Data set [15] is described as follows: Cytotoxicity against human BxPC3 cells after 4 days by PrestoBlue assay. Particulars: BXPC-3, 96 h.
Data set [16] is described as follows: Cytotoxicity against human MIAPaCa2 cells after 4 days by PrestoBlue assay. Particulars: MIA PaCa-2, 96 h.

Molecules are shown by their SMILES. Activity calls are given as the source filed them. The rule behind the calls is not given here.

Regarding `C#CCOC(=O)Nc1ccn([C@H]2O[C@H](CO)[C@@H](O)C2(F)F)c(=O)n1`, the outcome with BXPC-3 [1], in the data set on BXPC-3 [2], in the data set on BXPC-3 [9] and in the data set on MIA PaCa-2 was Active. Moreover, the Activity in data set [3] was 100%; in data set [6], “Non-toxic”; in data set [8], “Non-toxic”; in [12], “Toxic”; in [13] it was “Non-toxic”. For the same molecule, the EC50 (in general, the concentration giving half of the maximal effect) is 1.4 µM in [4] and 0.237 µM in [5]. In addition, the Retention_time in data set [7] is 2.45 min. The Drug metabolism entry in data set [10] is reported as “Active”. For the same molecule, the t1/2 in data set [11] was below 6 h.

As to `O=C(Nc1ccc2c(c1)Oc1cc(NC(=O)OCc3ccccc3)ccc1C21OC(=O)c2ccccc21)OCc1ccccc1`, the Drug metabolism result in the data set filed under Danio rerio is “metabolite_notdetected”.

On to `C=CCOC(=O)OC[C@H]1O[C@H](n2ccc(N)nc2=O)C(F)(F)[C@@H]1O`, for which the EC50 in [4] was found to be 0.027 µM; in data set [5], 0.022 µM.

`Nc1ccn([C@@H]2O[C@H](CO)[C@@H](O)C2(F)F)c(=O)n1` [GEMCITABINE]: the EC50 stood at 2 µM in data set [4] and 0.01 µM in [5]. Besides, the Retention_time in [14] amounted to 0.93 min.

As to `C=CCOC(=O)Nc1ccn(C2O[C@H](CO)[C@@H](O)C2(F)F)c(=O)n1` (single isomer, unassigned), the outcome in the data set with BXPC-3 [1], in the data set on BXPC-3 [2], in the data set with BXPC-3 [9] and in the data set with MIA PaCa-2 was Active. Also, the Activity in [3] is recorded as 100%; in data set [6] it was “Non-toxic”; in data set [13], “Non-toxic”. In addition, the results for the EC50 in [4] and in data set [15] were 0.9 µM and 0.335 µM, respectively. In data set [7], the Retention_time amounted to 2.56 min. Also, the Drug metabolism entry in data set [10] is on record as “Active”.

Take `O=C(Nc1ccn([C@H]2O[C@H](CO)[C@@H](O)C2(F)F)c(=O)n1)OCc1ccccc1`: the EC50 came to 0.094 µM in data set [4] and 0.253 µM in data set [15]. For the same molecule, in [7], the Retention_time is given as 2.96 min. Moreover, the result with BXPC-3 [9] was inactive.

As for `C#CCOC(=O)OC[C@H]1O[C@H](n2ccc(N)nc2=O)C(F)(F)[C@@H]1O`, the EC50 in [5] was found to be 0.013 µM; in data set [16], 0.045 µM.

As to `Nc1ccn([C@H]2O[C@H](COC(=O)OCc3ccccc3)[C@@H](O)C2(F)F)c(=O)n1`, the EC50 turned out to be 0.029 µM in data set [4] and 0.012 µM in [5].

As to `C#CCOC(=O)Nc1ccc2c(c1)Oc1cc(NC(=O)OCC#C)ccc1C21OC(=O)c2ccccc21`, in the data set filed under Danio rerio, the Drug metabolism result is listed as “metabolite_detected”.
